A short description of data set [1]: Cytotoxicity in HEK293 cells. Type of data set: cell-based. Conditions: human. The procedure, abridged:
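HEK293 cells (ATCC CRL-1573) counted by haemocytometer and seeded at 5000 cells/well into compound-containing plates in DMEM plus 10% FBS. Incubated 20 h at 37 °C, 5% CO2. Resazurin added (25 μg/mL final) for a further 3 h, then fluorescence read at ex 530/em 590 nm. Percent inhibition calculated against media-only and untreated-cell controls. CC50 fitted from dose-response curves with variable bottom, top and slope.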

The subject of data set [2] is human red blood cells (RBC). As to the kind of experiment: Haemolytic activity in human red blood cells. Format: cell-based. Conditions: 1 h, 37 °C. The procedure, abridged:
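Human whole blood washed three times with 3 volumes of 0.9% NaCl, counted by haemocytometer, and resuspended in saline. Cells added to compound-containing plates, shaken 10 min, then incubated 1 h at 37 °C. Plates centrifuged at 1000 × g for 10 min to pellet cells and debris. Haemolysis read as supernatant absorbance at 405 nm.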

`O=C(CCCCCCCCCC[P+](c1ccccc1)(c1ccccc1)c1ccccc1)Nc1ccc(O)c(O)c1` [Compound 11e, (11-((3,4-dihydroxyphenyl)amino)-11-oxoundecyl)triphenylphosphonium bromide]: half-maximal cytotoxicity in data set [1] (CC50 at 20 h) was put at 22.4 µg/mL.

For `CC[C@H](C)[C@H](NC(=O)CN)C(=O)NCC(=O)N[C@@H](C)C(=O)N[C@H](C(=O)N[C@@H](CC(C)C)C(=O)N[C@@H](CCCCN)C(=O)N[C@H](C(=O)N[C@@H](CC(C)C)C(=O)N[C@H](C(=O)N[C@H](C(=O)NCC(=O)N[C@@H](CC(C)C)C(=O)N1CCC[C@H]1C(=O)N[C@@H](C)C(=O)N[C@@H](CC(C)C)C(=O)N[C@H](C(=O)N[C@@H](CO)C(=O)N[C@@H](Cc1c[nH]c2ccccc12)C(=O)N[C@H](C(=O)N[C@@H](CCCCN)C(=O)N[C@@H](CCCNC(=N)N)C(=O)N[C@@H](CCCCN)C(=O)N[C@@H](CCCNC(=N)N)C(=O)N[C@@H](CCC(N)=O)C(=O)N[C@@H](CCC(N)=O)C(N)=O)[C@@H](C)CC)[C@@H](C)CC)[C@@H](C)O)[C@@H](C)O)C(C)C)C(C)C` [Mellitin, melittin], in data set [2], the “RBC (HC10), concentration at 10% haemolytic activity” value was determined as 2.7 µg/mL.

For the origin of these results see publication PMC10704080 (Journal of Advanced Research, 2023).
